Test results taken from ChEMBL document CHEMBL1124171, “Ergolines as selective 5-HT1 agonists” (J Med Chem, 1988).

Columns and labels:
[1] = biological target: T1, Serotonin 1 (5-HT1) receptor (Rattus norvegicus, UniProt P28564+P30940+P19327+P28565); experiment: Binding affinity towards 5-hydroxytryptamine 1 receptor using [3H]5-HT as a radioligand from rat frontal cortex homogenates; type: tissue-based
[2] = biological target: Serotonin 2 (5-HT2) receptor (Rattus norvegicus, UniProt P30994+P08909+P14842); experiment: Binding affinity at 5-hydroxytryptamine 2 receptor from rat frontal cortex homogenates by [3H]-spiperone displacement.; type: tissue-based
[3] = (§1) Ratio of affinity towards 5-HT1 to 5-HT2 receptor
Method in brief: (§2)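 Frontal cortex from male Wistar rats (140–160 g), homogenate pellet in 0.05 M Tris with 10 μM pargyline and 4 mM Ca²⁺, 250–350 μg protein/sample. 5-HT1: 2 nM [³H]-5-HT, nonspecific with 10 μM 5-HT. […] Eleven concentrations, 0.1–10 000 nM, in duplicate. IC50 from curve fitting of specific binding.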

[4] = biological target: T1, Serotonin 1 (5-HT1) receptor; experiment: Tested for its binding affinity towards 5-hydroxytryptamine 1 receptor in rat cortical membrane homogenates using radioligand ([3H]5-HT) binding assay.; type: cell membranes; method in brief: as §2
Rattus norvegicus [5] = experiment: Minimum effective dose required to suppressing (MED) 5HIAA concentration in rat when administered sc; type: functional; details: read-out: MED
Method in brief: (§3)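 Male Wistar rats (~150 g). Compound in dilute HCl given sc at graded doses 1 h before decapitation. Whole-brain 5-HIAA measured by LC with electrochemical detection; serum corticosterone measured spectrofluorometrically. Minimum effective dose is the lowest dose giving a significant difference from control (P < 0.05).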

Rattus norvegicus [6] = experiment: Minimum effective dose required to increase (MED) corticosterone in rat serum, sc; type: functional; details: read-out: MED; method in brief: as §3
Rattus norvegicus [7] = organism: Rattus norvegicus; experiment: Effect of […] on the elevation of serum corticosterone at a dose 100 ug/mL PCPA pretreament; type: functional, organism-based
Method in brief: (§4)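 Rats got p-chlorophenylalanine (300 mg/kg, ip) or no pretreatment. 24 h later, drug (0.3 mg/kg, sc, dilute HCl) or p-chloroamphetamine HCl (2.5 mg/kg, ip) was given, and rats were killed 1 h after. Serum corticosterone was measured spectrofluorometrically. Results are mean ± SE, five male Wistar rats/group.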

Rattus norvegicus [8] = organism: Rattus norvegicus; experiment: Effect of fluoxetine on the elevation of serum corticosterone at a dose 100 ug/mL, Fluoxetine pretreament; type: functional, organism-based
Method in brief: as §4, with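 “fluoxetine HCl (10” for “p-chlorophenylalanine (300”, “16” for “24”, “with decapitation” for “and rats were killed”, “rats/group, P < 0.05.” for “rats/group.”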

Rattus norvegicus [9] = organism: Rattus norvegicus; experiment: Effect of fluoxetine on the elevation of serum corticosterone at a dose 100 ug/mL, No pretreatment; type: functional, organism-based
Method in brief: as §4, with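 “fluoxetine HCl (10” for “p-chlorophenylalanine (300”, “16” for “24”, “with decapitation” for “and rats were killed”, “rats/group, P < 0.05.” for “rats/group.”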

Rattus norvegicus [10] = organism: Rattus norvegicus; experiment: Effect of […] on the elevation of serum corticosterone at a dose 100 ug/mL No pretreatment; type: functional, organism-based; method in brief: as §4
[11] = as §1; type: functional; method in brief: as §2
[12] = biological target: T1, Serotonin 1 (5-HT1) receptor; experiment: Binding affinity towards 5-hydroxytryptamine 1 receptor in rat frontal cortex homogenates using [3H]5-HT as a radioligand; type: tissue-based
Method in brief: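 Frontal cortex from male Wistar rats (140–160 g), pellet in 0.05 M Tris with 10 μM pargyline and 4 mM Ca²⁺, 250–350 μg protein/sample. 2 nM [³H]-5-HT; nonspecific binding with 10 μM 5-HT; specific binding = total minus nonspecific. Eleven test concentrations, 0.1–10 000 nM, in duplicate.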

Rattus norvegicus [13] = experiment: Effect on 3,4-dihydroxyphenylacetic acid concentration in rat striatum, after 1 mg/kg sc administration; type: functional; details: route subcutaneous
Method in brief: (§5)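 Male Wistar rats (~150 g) were given drug or apomorphine HCl sc and decapitated 1 h later. Striatal DOPAC and HVA were quantified by LC with electrochemical detection. Results are mean ± SE, five rats/group, P < 0.05.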

Rattus norvegicus [14] = experiment: Effect on homovanillic acid concentration in rat striatum, after 1 mg/kg sc administration; type: functional; details: route subcutaneous; method in brief: as §5
Rattus norvegicus [15] = experiment: Effect on homovanillic acid concentration in rat striatum, after 10 mg/kg sc administration; type: functional; details: route subcutaneous; method in brief: as §5
Rattus norvegicus [16] = experiment: Effect on homovanillic acid concentration in rat striatum, after 3 mg/kg sc administration; type: functional; details: route subcutaneous; method in brief: as §5
Rattus norvegicus [17] = experiment: Effect on 3,4-dihydroxyphenylacetic acid concentration in rat striatum, after 3 mg/kg sc administration; type: functional; details: route subcutaneous; method in brief: as §5
Rattus norvegicus [18] = experiment: Effect on 3,4-dihydroxyphenylacetic acid concentration in rat striatum, after 10 mg/kg sc administration; type: functional; details: route subcutaneous; method in brief: as §5

SMILES	IC50 [2] [µM]	Selectivity ratio [3]	IC50 [4] [µM]	other results
CN1C[C@H](CO)C[C@@H]2c3cccc4[nH]cc(c34)C[C@H]21	0.45	4	–	IC50 [1]: 0.12 µM
CC1=C[C@@H]2c3cccc4[nH]cc(c34)C[C@H]2N(C)C1 [AGROCLAVINE]	0.27	2	0.14	–
C[C@@H]1C=C2c3cccc4[nH]cc(c34)C[C@H]2N(C)C1	0.11	22	0.005	–
C=C1C=C2c3cccc4c3[C@@H](CN4)C[C@H]2N(C)C1	3.82	48	–	IC50 [1]: 0.08 µM
CN1C[C@H](CC#N)C=C2c3cccc4c3[C@@H](CN4)C[C@H]21	2.12	106	0.02	minimal effective dose (Rattus norvegicus [5]): 0.1 mg/kg; minimal effective dose (Rattus norvegicus [6]): 0.1 mg/kg
C=C1C=C2c3cccc4[nH]cc(c34)C[C@H]2N(C)C1	0.14	7	0.02	–
CSC[C@@H]1C=C2c3cccc4c3[C@@H](CN4)C[C@H]2N(C)C1	1.33	66	–	IC50 [1]: 0.02 µM; minimal effective dose (Rattus norvegicus [5]): 0.1 mg/kg; minimal effective dose (Rattus norvegicus [6]): 1 mg/kg
CN1C[C@H](CSc2ccccc2)C=C2c3cccc4c3[C@@H](CN4)C[C@H]21	0.21	26	0.008	–
CC(N)Cc1ccc(Cl)cc1 (configuration not stated)	–	–	–	Serum corticosterone (Rattus norvegicus [7]): 14.9 µg/mL; Serum corticosterone (Rattus norvegicus [8]): 29.5 µg/mL; Serum corticosterone (Rattus norvegicus [9]): 69.4 µg/mL; Serum corticosterone (Rattus norvegicus [10]): 51.1 µg/mL
COC(=O)[C@@H]1C=C2c3cccc4c3[C@@H](CN4)C[C@H]2N(C)C1	1.62	40	0.04	–
C[C@H]1C=C2c3cccc4c3[C@@H](CN4)C[C@H]2N(C)C1	> 1	–	–	IC50 [1]: 0.02 µM; minimal effective dose (Rattus norvegicus [5]): 0.001 mg/kg; Selectivity ratio [11]: > 50; minimal effective dose (Rattus norvegicus [6]): 0.003 mg/kg
C[C@@H]1C=C2c3cccc4c3[C@H](C[C@H]2N(C)C1)CN4C	1.25	8	0.16	–
CCCN1C[C@H](C)C=C2c3cccc4c3[C@@H](CN4)C[C@H]21	> 1	> 5	0.24	–
CN1C[C@H](CO)C=C2c3cccc4[nH]cc(c34)C[C@H]21	0.16	11	0.015	–
C[C@@H]1C[C@@H]2c3cccc4c3[C@@H](CN4)C[C@H]2N(C)C1	4.22	11	–	IC50 [12]: 0.39 µM
CN1CCc2cccc3c2[C@H]1Cc1ccc(O)c(O)c1-3 [APOMORPHINE]	–	–	–	DOPAC (Rattus norvegicus [13]): 2.97; HVA (Rattus norvegicus [14]): 1.59; HVA (Rattus norvegicus [15]): 0.91; HVA (Rattus norvegicus [16]): 1.14; DOPAC (Rattus norvegicus [17]): 2.33; DOPAC (Rattus norvegicus [18]): 1.73
CN1C[C@H](CO)C=C2c3cccc4c3[C@@H](CN4)C[C@H]21	2.65	102	–	IC50 [1]: 0.026 µM; minimal effective dose (Rattus norvegicus [5]): 1 mg/kg; minimal effective dose (Rattus norvegicus [6]): 0.1 mg/kg
C[C@H]1C=C2c3cccc4[nH]cc(c34)C[C@H]2N(C)C1	0.13	1	0.08	–
CC1=C[C@@H]2c3cccc4c3[C@@H](CN4)C[C@H]2N(C)C1	1.85	14	–	IC50 [12]: 0.13 µM
CN1C[C@H](CSc2ccccn2)C=C2c3cccc4c3[C@@H](CN4)C[C@H]21	0.11	28	0.003	–
